Source: publication PMC7227796 (ACS chemical neuroscience, 2020)
Counter-ions that a name gives are not always drawn.

Columns and labels:
[1] = target: GluN1/GluN2D NMDA receptor (Rattus norvegicus, UniProt P35439+Q62645); experiment: Two-electrode voltage-clamp recordings, Xenopus oocytes expressing GluN1/GluN2D; format: cell-based
Outline: (§1)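 Xenopus oocytes were injected with rat GluN1-1a and GluN2A, 2B, 2C or 2D cRNA at a 1:2 ratio. Two-electrode voltage clamp was run 2–6 days later at room temperature and −40 mV. Bath was 90 NaCl, 1 KCl, 10 HEPES, 0.5 BaCl2, 0.01 EDTA (mM), pH 7.4. Currents were evoked by 1 μM glutamate plus 100 μM glycine, with test compound gravity-perfused. Hill fits gave IC50 per oocyte (5–6 oocytes). Ki was derived by Cheng-Prusoff using earlier glutamate EC50 values.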

native AMPA receptors = experiment: Radioligand binding at native AMPA receptors; details: rat synaptosomes, [3H]AMPA; for IC50: read-out: AMPA IC50, native iGluRs (synaptosomes)
Outline: (§2)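 Rat cortical synaptosomal membranes were labelled with 5 nM [3H]AMPA (AMPA), 5 nM [3H]KA (KA) or [3H]CGP39653 (NMDA). Test compound was run at 12–16 concentrations in triplicate, with three to six independent experiments. Cpm were fitted by nonlinear regression. Values are reported as pIC50 for AMPA and KA and as pKi for NMDA, each as mean with SEM.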

[2] = target: GluN1/GluN2B NMDA receptor (Rattus norvegicus, UniProt P35439+Q00960); experiment: Two-electrode voltage-clamp recordings, Xenopus oocytes expressing GluN1/GluN2B; format: cell-based
Outline: as §1

GluK2 = GluK2 (Rattus norvegicus, UniProt P42260); experiment: Radioligand binding at recombinant homomeric GluK2
Outline: (§3)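 Membranes from sf9 cells expressing rat homomeric GluK1, GluK2 or GluK3 were incubated in 50 mM Tris-HCl, pH 7.1, for 2 h at 4 °C. Radioligand was [3H]-(S)-NF608 for GluK1 and [3H]kainic acid for GluK2 and GluK3. Samples were filtered on GF/B, washed twice with ice-cold buffer, dried for 1 h at 70 °C and counted by scintillation. Ki came from 12–16-point triplicate curves. Single-point % specific binding is mean ± SD of three experiments, at 10 μM test compound where stated.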

[3] = target: GluN1/GluN2A NMDA receptor (Rattus norvegicus, UniProt Q00959); experiment: Two-electrode voltage-clamp recordings, Xenopus oocytes expressing GluN1/GluN2A; format: cell-based; details: two-electrode voltage-clamp
Outline: as §1

[4] = target: GluN1/GluN2A NMDA receptor (Rattus norvegicus, UniProt P35439+Q00959); experiment: as above; format: cell-based
Outline: as §1

native KA receptors = experiment: Radioligand binding at native KA receptors; details: rat synaptosomes, [3H]KA
Outline: as §2

GluK1 = GluK1 (Rattus norvegicus, UniProt P22756); experiment: Radioligand binding at recombinant homomeric GluK1
Outline: as §3

[5] = target: GluN1/GluN2C NMDA receptor (Rattus norvegicus, UniProt P35439+Q00961); experiment: Two-electrode voltage-clamp recordings, Xenopus oocytes expressing GluN1/GluN2C; format: cell-based
Outline: as §1

GluK3 = GluK3 (Rattus norvegicus, UniProt P42264); experiment: Radioligand binding at recombinant homomeric GluK3
Outline: as §3

native NMDA receptors = experiment: Radioligand binding at native NMDA receptors; set-up: species or system rat; details: for NMDA pKi with SEM (in brackets) / Ki: rat synaptosomes, [3H]CGP-39653; for Ki: read-out: NMDA Ki, native iGluRs (synaptosomes); for increase in affinity for native NMDA receptors: compared to 4a; for selectivity/preference for NMDA receptors over AMPA and KA receptors: native receptors
Outline: as §2

GluA1 = GluA1 (Rattus norvegicus, UniProt P19490); experiment: Radioligand binding at recombinant homomeric GluA1
Outline: (§4)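 Membranes from sf9 cells expressing rat homomeric GluA1 or GluA2 were incubated with [3H]-(S)-AMPA and test compound for 2 h at 4 °C. Buffer was 50 mM Tris-HCl, 0.1 M KSCN, 2.5 mM CaCl2, pH 7.2. Samples were filtered on GF/C, washed twice with ice-cold buffer and counted by scintillation. Competition curves used 12–16 concentrations in triplicate. Ki came from a one-site fit and nH from a four-parameter logistic fit.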

GluA2 = GluA2 (Rattus norvegicus, UniProt P19491); experiment: Radioligand binding at recombinant homomeric GluA2
Outline: as §4

Chain of GluA2 (P19491 22-883): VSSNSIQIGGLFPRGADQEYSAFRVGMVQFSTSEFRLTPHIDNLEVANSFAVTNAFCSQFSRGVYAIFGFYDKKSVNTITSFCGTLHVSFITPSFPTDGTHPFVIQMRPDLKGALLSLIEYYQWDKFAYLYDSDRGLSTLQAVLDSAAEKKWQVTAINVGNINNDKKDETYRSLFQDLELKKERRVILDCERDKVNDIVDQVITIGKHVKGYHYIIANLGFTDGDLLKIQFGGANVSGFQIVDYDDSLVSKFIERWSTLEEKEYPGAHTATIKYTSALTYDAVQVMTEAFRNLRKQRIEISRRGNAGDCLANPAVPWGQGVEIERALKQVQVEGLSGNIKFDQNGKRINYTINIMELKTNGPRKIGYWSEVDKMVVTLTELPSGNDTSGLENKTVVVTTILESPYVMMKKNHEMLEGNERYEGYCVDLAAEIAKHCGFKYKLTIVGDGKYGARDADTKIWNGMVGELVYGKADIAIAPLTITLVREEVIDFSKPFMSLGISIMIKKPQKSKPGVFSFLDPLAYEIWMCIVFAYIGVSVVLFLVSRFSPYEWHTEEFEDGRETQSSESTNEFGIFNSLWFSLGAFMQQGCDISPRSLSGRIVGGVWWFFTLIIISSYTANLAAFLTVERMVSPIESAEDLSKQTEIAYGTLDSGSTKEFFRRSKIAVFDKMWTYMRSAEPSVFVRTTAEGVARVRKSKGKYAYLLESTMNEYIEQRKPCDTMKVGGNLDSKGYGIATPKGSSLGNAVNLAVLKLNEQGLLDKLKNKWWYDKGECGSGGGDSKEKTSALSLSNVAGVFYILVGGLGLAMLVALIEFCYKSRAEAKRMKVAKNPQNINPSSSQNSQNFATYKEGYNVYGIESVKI
Chain of GluN1/GluN2D NMDA receptor (Q62645 28-1323, other chains not shown): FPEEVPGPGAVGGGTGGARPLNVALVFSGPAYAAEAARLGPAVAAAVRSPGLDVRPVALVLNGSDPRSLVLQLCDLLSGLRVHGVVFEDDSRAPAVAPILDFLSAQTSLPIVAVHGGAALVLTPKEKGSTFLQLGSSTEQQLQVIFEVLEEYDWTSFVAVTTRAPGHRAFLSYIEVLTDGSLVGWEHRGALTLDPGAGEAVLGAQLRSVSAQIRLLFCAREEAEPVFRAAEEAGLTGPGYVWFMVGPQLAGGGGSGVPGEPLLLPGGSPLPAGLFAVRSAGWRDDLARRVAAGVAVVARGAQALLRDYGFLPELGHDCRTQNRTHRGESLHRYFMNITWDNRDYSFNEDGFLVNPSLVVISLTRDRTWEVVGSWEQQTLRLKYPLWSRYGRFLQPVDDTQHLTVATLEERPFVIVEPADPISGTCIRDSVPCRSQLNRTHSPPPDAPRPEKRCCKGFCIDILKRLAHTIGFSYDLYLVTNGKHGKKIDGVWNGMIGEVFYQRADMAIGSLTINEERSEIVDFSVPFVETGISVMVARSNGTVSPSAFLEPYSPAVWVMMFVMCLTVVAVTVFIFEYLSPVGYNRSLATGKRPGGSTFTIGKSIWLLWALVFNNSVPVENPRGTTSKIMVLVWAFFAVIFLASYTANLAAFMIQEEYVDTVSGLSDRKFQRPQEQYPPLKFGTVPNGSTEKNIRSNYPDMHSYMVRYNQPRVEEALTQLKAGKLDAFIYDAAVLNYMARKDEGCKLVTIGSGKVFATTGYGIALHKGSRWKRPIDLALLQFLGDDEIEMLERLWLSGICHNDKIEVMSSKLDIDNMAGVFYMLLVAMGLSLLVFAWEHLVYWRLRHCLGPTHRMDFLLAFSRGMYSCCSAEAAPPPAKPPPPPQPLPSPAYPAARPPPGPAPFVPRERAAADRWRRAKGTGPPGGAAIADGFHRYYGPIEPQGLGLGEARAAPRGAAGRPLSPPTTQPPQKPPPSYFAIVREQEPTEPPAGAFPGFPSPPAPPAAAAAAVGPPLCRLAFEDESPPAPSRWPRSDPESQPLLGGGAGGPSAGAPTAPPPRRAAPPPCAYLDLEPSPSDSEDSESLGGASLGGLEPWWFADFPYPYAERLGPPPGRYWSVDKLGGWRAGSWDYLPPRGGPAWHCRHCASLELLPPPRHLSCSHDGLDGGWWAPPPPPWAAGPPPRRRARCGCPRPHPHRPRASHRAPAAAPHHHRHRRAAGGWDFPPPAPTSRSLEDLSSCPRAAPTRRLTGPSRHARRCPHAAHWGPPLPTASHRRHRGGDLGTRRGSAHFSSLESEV
Chain of GluK2 (P42260 32-908): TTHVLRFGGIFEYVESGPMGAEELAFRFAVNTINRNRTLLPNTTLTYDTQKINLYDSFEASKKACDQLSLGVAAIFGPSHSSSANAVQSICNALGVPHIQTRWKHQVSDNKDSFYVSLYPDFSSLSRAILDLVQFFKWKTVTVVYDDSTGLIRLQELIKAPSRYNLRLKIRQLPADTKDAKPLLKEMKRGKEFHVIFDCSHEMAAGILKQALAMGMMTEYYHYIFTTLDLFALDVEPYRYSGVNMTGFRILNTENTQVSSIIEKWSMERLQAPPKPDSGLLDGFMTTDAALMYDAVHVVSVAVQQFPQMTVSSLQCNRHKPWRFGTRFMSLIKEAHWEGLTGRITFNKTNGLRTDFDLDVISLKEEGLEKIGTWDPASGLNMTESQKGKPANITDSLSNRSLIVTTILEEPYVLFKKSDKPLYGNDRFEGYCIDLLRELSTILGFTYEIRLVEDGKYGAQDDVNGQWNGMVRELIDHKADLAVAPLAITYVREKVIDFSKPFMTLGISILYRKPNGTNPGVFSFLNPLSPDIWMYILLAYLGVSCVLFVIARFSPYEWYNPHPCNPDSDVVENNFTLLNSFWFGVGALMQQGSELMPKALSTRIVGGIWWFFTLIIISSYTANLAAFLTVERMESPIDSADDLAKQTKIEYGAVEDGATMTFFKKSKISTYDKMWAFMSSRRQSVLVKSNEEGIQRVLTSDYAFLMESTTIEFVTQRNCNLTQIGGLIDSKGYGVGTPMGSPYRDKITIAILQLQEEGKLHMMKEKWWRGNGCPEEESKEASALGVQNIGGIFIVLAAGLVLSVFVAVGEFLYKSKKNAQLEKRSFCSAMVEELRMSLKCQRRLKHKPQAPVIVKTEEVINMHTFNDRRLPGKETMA
Chain of GluK3 (P42264 32-919): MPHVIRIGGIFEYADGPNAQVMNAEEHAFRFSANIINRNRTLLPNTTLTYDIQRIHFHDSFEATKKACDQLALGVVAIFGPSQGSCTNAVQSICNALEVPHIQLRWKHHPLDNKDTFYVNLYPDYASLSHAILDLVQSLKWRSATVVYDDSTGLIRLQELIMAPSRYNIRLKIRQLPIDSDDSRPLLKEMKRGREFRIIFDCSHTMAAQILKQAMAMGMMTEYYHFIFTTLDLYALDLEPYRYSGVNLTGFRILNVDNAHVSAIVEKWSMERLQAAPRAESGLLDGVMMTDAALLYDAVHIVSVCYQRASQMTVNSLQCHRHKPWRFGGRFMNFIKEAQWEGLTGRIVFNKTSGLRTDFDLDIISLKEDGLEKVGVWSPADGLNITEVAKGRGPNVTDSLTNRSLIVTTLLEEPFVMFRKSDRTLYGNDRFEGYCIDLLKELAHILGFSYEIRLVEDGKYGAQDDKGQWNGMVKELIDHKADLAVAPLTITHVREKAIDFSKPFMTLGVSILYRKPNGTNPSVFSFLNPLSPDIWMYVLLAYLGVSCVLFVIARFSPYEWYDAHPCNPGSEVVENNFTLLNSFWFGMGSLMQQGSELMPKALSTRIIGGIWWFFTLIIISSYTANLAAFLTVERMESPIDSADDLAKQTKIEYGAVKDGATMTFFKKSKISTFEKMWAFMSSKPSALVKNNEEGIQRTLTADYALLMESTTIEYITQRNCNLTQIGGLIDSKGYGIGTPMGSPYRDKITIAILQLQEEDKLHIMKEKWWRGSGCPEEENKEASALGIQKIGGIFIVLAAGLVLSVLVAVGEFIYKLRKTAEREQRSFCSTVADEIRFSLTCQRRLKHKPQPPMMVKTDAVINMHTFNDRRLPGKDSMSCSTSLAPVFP
Chain of GluA1 (P19490 19-907): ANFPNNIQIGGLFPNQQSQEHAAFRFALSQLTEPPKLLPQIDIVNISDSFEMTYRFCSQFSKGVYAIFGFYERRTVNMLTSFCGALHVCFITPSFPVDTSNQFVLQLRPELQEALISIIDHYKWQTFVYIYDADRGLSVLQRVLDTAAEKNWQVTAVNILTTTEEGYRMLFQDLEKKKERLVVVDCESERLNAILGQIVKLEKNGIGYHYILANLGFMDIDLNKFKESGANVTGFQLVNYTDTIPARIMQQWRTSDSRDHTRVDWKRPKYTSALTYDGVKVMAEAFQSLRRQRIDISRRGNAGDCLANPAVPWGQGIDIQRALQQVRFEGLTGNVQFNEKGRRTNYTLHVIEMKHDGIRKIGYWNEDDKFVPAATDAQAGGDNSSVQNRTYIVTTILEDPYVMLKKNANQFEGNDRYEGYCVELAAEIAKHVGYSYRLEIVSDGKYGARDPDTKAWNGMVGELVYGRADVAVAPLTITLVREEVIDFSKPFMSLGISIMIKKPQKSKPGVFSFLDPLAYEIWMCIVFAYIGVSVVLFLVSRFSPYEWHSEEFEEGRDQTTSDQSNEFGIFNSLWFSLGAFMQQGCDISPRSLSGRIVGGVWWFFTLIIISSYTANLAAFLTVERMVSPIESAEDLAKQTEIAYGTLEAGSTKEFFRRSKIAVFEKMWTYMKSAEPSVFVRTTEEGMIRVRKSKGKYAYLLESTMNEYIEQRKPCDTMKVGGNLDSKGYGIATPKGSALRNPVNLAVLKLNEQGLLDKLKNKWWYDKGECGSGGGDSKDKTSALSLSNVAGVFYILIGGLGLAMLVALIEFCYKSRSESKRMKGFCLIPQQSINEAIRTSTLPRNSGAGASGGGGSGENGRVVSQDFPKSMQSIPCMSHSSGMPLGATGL

Row | SMILES | IC50 [1] [µM] | IC50 (native AMPA receptors) [µM] | IC50 [2] [µM] | Ki (GluK2) [µM] | selectivity for GluN1/2A over GluN1/2B and GluN1/2C [3] [fold] | selectivity for GluN1/2A over GluN1/2D [3] [fold] | IC50 [4] [µM] | KA IC50, native iGluRs (synaptosomes) (native KA receptors) [µM] | Ki (GluK1) [µM] | IC50 [5] [µM] | Ki (GluK3) [µM] | NMDA pKi with SEM (in brackets) (native NMDA receptors) | Ki (native NMDA receptors) [µM] | AMPA pIC50 with SEM (in brackets) (native AMPA receptors) | KA pIC50 with SEM (in brackets) (native KA receptors) | increase in affinity for native NMDA receptors (native NMDA receptors) [fold] | selectivity/preference for NMDA receptors over AMPA and KA receptors (native NMDA receptors) [fold] | Ki (GluA1) [µM] | Ki (GluA2) [µM] | Ki [4] [µM]
1 | O=C(O)c1ccc([C@H]2CCN[C@@H]2C(=O)O)cc1C(=O)O [4h, 4-((2S,3R)-2-Carboxypyrrolidin-3-yl)phthalic acid tri sodium salt] | 24.3 ± 1.46 | > 100 | 4.24 ± 0.13 | > 100 | 6 to 10 | 32 to 34 | 0.75 ± 0.03 | >100 | > 100 | 5.17 ± 0.12 | > 100 | 5.88 ± 0.06 | 1.3 |  |  |  |  |  |  | 
2 | Cl.O=C(O)c1cc(C(=O)O)cc([C@H]2CCN[C@@H]2C(=O)O)c1 [5c, 5-((2S,3R)-2-Carboxypyrrolidin-3-yl)isophthalic acid hydrochloride] | 21.2 ± 0.37 | 36 | 4.37 ± 0.17 | > 100 | 6 to 10 | 32 to 34 | 0.63 ± 0.01 | 63 | 12.5 ± 1.7 | 6.27 ± 0.13 | 15.7 ± 3.1 | 6.32 ± 0.03 | 0.48 | 4.45 ± 0.04 | 4.21 ± 0.05 | 9 | 75 |  |  | 
3 | Cl.O=C(O)c1cc(-c2cnn[nH]2)cc([C@H]2CCN[C@@H]2C(=O)O)c1 [5d, (2S,3R)-3-(3-Carboxy-5-(1H-1,2,3-triazol-5-yl)phenyl)pyrrolidine-2-carboxylic acid hydrochloride] | 18.5 ± 1.54 | 21 | 3.51 ± 0.18 | > 100 |  |  | 1.36 ± 0.06 | 20 | > 50 | 7.28 ± 0.17 | 10 to 50 | 6.08±0.05 | 0.83 | 4.69 ±0.04 | 4.71±0.06 | 7 | 24 |  |  | 
4 | Cl.O=C(O)c1cc(-c2ccccn2)cc([C@H]2CCN[C@@H]2C(=O)O)c1 [5e, (2S,3R)-3-(3-Carboxy-5-(pyridin-2-yl)phenyl)pyrrolidine-2-carboxylic acid hydrochloride] |  | 40 |  | > 100 |  |  |  | 20 | 20 ± 1.8 |  | 6.4 ± 0.41 | 5.42±0.01 | 3.8 | 4.40±0.05 | 4.71±0.05 |  |  | 19 | 55 | 
5 | Cl.O=C(O)c1cc(-c2cccnc2)cc([C@H]2CCN[C@@H]2C(=O)O)c1 [5f, (2S,3R)-3-(3-Carboxy-5-(pyridin-3-yl)phenyl)pyrrolidine-2-carboxylic acid hydrochloride] |  | 29 |  | > 100 |  |  |  | 23 | 25 ± 1.2 |  | 5.9 ± 0.62 | 5.51±0.02 | 3.1 | 4.57±0.13 | 4.65±0.03 |  |  | 15 | 40 | 
6 | Cl.O=C(O)c1cc(-c2ccncc2)cc([C@H]2CCN[C@@H]2C(=O)O)c1 [5g, (2S,3R)-3-(3-Carboxy-5-(pyridin-4-yl)phenyl)pyrrolidine-2-carboxylic acid hydrochloride] |  | 27 |  | > 100 |  |  |  | 25 | 22 ± 2.3 |  | 6.5 ± 0.92 | 5.76±0.01 | 1.7 |  | 4.61±0.05 |  |  | 12 | 33 | 
7 | Cl.O=C(O)c1cc(-c2cncnc2)cc([C@H]2CCN[C@@H]2C(=O)O)c1 [5h, (2S,3R)-3-(3-Carboxy-5-(pyrimidin-5-yl)phenyl)pyrrolidine-2-carboxylic acid hydrochloride] |  | 59 |  | 100 |  |  |  | >100 | 100 |  | 13 ± 0.17 | 4.98±0.01 | 10 | 4.30±0.13 |  |  |  | 22.7 | 82.9 | 
8 | Cl.O=C(O)c1cc(-c2cnc(O)nc2)cc([C@H]2CCN[C@@H]2C(=O)O)c1 [5i, (2S,3R)-3-(3-Carboxy-5-(2-hydroxypyrimidin-5-yl)phenyl)pyrrolidine-2-carboxylic acid hydrochloride] |  | 13 |  | > 100 |  |  |  | >100 | 76 ± 1.8 |  | 16 ± 0.98 | 5.39±0.03 | 4.1 | 4.92±0.13 |  |  |  | 10 | 56 | 
9 | Cl.O=C(O)c1cc([C@H]2CCN[C@@H]2C(=O)O)cc(C(=O)O)c1Cl [6b, 5-((2S,3R)-2-Carboxypyrrolidin-3-yl)-2-chloroisophthalic acid hydrochloride] | 5.15 ± 0.23 | > 100 | 0.75 ± 0.04 | ≥ 100 |  |  | 0.2 ± 0.02 | >100 | ≥ 100 | 1.33 ± 0.03 | > 50 | 6.82 ± 0.08 | 0.16 |  |  |  |  |  |  | 0.2
10 | O=C(O)C(F)(F)F.O=C(O)c1ccc([C@H]2CCN[C@@H]2C(=O)O)cc1 [compound 7, (2S,3R)-3-(4-Carboxyphenyl)pyrrolidine-2-carboxylic acid trifluoro acetic acid] | 159 ± 8.7 | > 100 | 165 ± 14.1 | > 100 |  |  | 45 ± 1.5 | >100 | > 100 | 193 ± 6.1 | > 100 |  | 8.5 |  |  |  |  |  |  | 
